In ChEMBL document CHEMBL1127433, “N6-substituted adenosine receptor agonists. Synthesis and pharmacological activity as potent antinociceptive agents” (J Med Chem, 1994):
The source made the active and inactive calls. The rule behind the calls is not given here.

What was measured:
[1] = target: T1, Adenosine receptor A1 (Rattus norvegicus, UniProt P25099); assay: Binding affinity for adenosine A1 receptor in vitro using rat brain membranes.; assay type: cell membranes
T1 sequence (P25099 whole entry): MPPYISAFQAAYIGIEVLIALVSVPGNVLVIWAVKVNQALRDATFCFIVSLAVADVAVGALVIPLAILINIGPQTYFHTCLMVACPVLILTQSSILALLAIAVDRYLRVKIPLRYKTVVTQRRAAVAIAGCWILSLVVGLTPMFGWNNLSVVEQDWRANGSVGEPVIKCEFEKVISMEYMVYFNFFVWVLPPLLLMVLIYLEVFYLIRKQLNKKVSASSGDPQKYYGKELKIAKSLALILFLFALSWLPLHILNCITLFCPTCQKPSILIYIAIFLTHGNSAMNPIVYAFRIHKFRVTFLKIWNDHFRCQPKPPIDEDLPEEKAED
In short: (§1)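 Whole rat brain membranes, homogenized in 50 mM Tris-HCl pH 7.4 and spun at 1090g then 48000g, pretreated with adenosine deaminase 1 U/mL for 30 min. Nonspecific binding defined with 10 μM PIA. Separated by GF/B filtration and scintillation counted, in triplicate. IC50 from log-logit regression, Ki via Cheng-Prusoff, one experiment.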

[2] = target: T2, Adenosine receptor A1 (Rattus norvegicus) (UniProt P25099); assay: Percent displacement from adenosine A1 receptor at 10e-5 M in rat brain membrane in vitro.; assay type: cell membranes
T2 sequence (whole entry): T1 sequence (P25099 whole entry)

[3] = target: T2, Adenosine receptor A1 (Rattus norvegicus); assay: Percent displacement from adenosine A1 receptor at 10e-7 M in rat brain membrane in vitro.; assay type: cell membranes
[4] = target: Adenosine A2 receptor (Rattus norvegicus, UniProt P29276+P30543); assay: Binding affinity for adenosine A2 receptor in vitro using rat striatal membrane.; assay type: cell membranes
In short: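 Rat striatal membranes in 50 mM Tris-HCl, 10 mM MgCl2, pH 7.7, adenosine deaminase treated (1 U/mL, 30 min). Incubated with [3H]NECA (4 nM, 50 μL) plus 0.11 μM cyclopentyladenosine and competitor for 60 min at 25 °C. Nonspecific binding defined with 5 μM NECA. GF/B filtration, scintillation counting, triplicate. IC50 from log-logit regression, Ki via Cheng-Prusoff, one experiment.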

[5] = target: T3, Adenosine A2 receptor (Rattus norvegicus) (UniProt P29276+P30543); assay: Percent displacement from adenosine A2 receptor at 10e-5 M in rat striatal membrane in vitro.; assay type: cell membranes
[6] = target: T3, Adenosine A2 receptor (Rattus norvegicus); assay: Percent displacement from adenosine A2 receptor at 10e-7 M in rat striatal membrane in vitro.; assay type: cell membranes; settings: Striatum
[7] = tested on: Mus musculus; assay: Effective dose of compound for phenylbenzoquinone-Induced writhing in mice after peroral administration expressed as analgesic activity; Not dose dependent; assay type: functional; settings: po
In short: (§2)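 Mice dosed orally (0.5 mL/20 g); 1 h later given 0.02% phenylbenzoquinone in hydroalcoholic solution ip (0.20-0.24 mL). Writhings and stretches counted from minute 5 to minute 10. Six animals per group. Inhibition taken against the control mean; ED50 (50% decrease) by linear regression.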

[8] = target: T1, Adenosine receptor A1; assay: Binding affinity for adenosine A1 receptor in rat brain membrane; assay type: cell membranes
In short: as §1, with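 “U/mL for 30 min. Incubated with 2.5 nM [3H]PIA and competitor at 20 °C” for “U/mL”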

[9] = tested on: Mus musculus; assay: Effective dose for phenylbenzoquinone-induced writhing in mice after peroral administration expressed as analgesic activity.; assay type: functional; settings: po; in short: as §2
[10] = tested on: Mus musculus; assay: Effective dose of compound for phenylbenzoquinone-Induced writhing in mice after peroral administration expressed as analgesic activity; Inactive; assay type: functional, organism-based; in short: as §2
[11] = tested on: Mus musculus; assay: Effective dose of compound for phenylbenzoquinone-Induced writhing in mice after peroral administration expressed as analgesic activity; Not calculated; assay type: functional; settings: po; in short: as §2

## O=C(NC1CC1)[C@H]1O[C@@H](n2cnc3c(NCCc4cn(Cc5cccnc5)c5ccccc45)ncnc32)[C@H](O)[C@@H]1O
[1]
  Ki: 0.026 µM
[2]
  Displacement: 97%
[3]
  Displacement: 78%
[4]
  Ki: 0.183 µM
[5]
  Displacement: 98%
[6]
  Displacement: 30%
[7]
  ED50: > 30 mg/kg

## Cc1ccc(Cn2cc(CCNc3ncnc4c3ncn4C3O[C@H](C(=O)NC4CC4)[C@@H](O)[C@H]3O)c3ccccc32)cc1C (stereo partly specified)
[1]
  Ki: 0.16 µM
[2]
  Displacement: 96%
[3]
  Displacement: 29%
[4]
  Ki: 0.82 µM
[5]
  Displacement: 83%
[6]
  Displacement: 13%
[7]
  ED50: > 30 mg/kg

## O=C(NC1CC1)[C@H]1OC(n2cnc3c(NCCc4cn(CC5CC5)c5ccccc45)ncnc32)[C@H](O)[C@@H]1O (stereo partly specified)
[1]
  Ki: 0.067 µM
[2]
  Displacement: 97%
[3]
  Displacement: 45%
[4]
  Ki: 0.19 µM
[5]
  Displacement: 87%
[6]
  Displacement: 25%
[7]
  ED50: > 10 mg/kg

## OC[C@H]1OC(n2cnc3c(NCCc4cn(Cc5ccccc5)c5ccccc45)ncnc32)[C@H](O)[C@@H]1O (stereo partly specified)
[1]
  Ki: 0.05 µM
[2]
  Displacement: 100%
[3]
  Displacement: 67%
[4]
  Ki: 0.25 µM
[5]
  Displacement: 95%
[6]
  Displacement: 30%
[7]
  ED50: > 30 mg/kg

## O=C(NC1CC1)[C@H]1O[C@@H](n2cnc3c(NCCc4cn(Cc5cccc6ccccc56)c5ccccc45)ncnc32)[C@H](O)[C@@H]1O
[8]
  Ki: 0.37 µM
[2]
  Displacement: 93%
[3]
  Displacement: 20%
[4]
  Ki: 1.4 µM
[5]
  Displacement: 76%
[6]
  Displacement: 8%
[9]
  ED50: 2.4 mg/kg

## Cc1ccc(C)c(Cn2c(-c3ccccc3)c(CCNc3ncnc4c3ncn4C3O[C@H](C(=O)NC4CC4)[C@@H](O)[C@H]3O)c3ccccc32)c1 (stereo partly specified)
[2]
  Displacement: 31%
[3]
  Displacement: 6%
[5]
  Displacement: 23%
[6]
  Displacement: 0%
[7]
  ED50: > 30 mg/kg

## COCCNC(=O)[C@H]1O[C@@H](n2cnc3c(NCCc4cn(Cc5ccc(Cl)cc5)c5ccccc45)ncnc32)[C@H](O)[C@@H]1O
[1]
  Ki: 0.89 µM
[2]
  Displacement: 90%
[3]
  Displacement: 13%
[4]
  Ki: > 10 µM
[5]
  Displacement: 36%
[6]
  Displacement: 0%
[10]
  ED50: inactive

## CN(C)CCn1cc(CCNc2ncnc3c2ncn3C2O[C@H](C(=O)NC3CC3)[C@@H](O)[C@H]2O)c2ccccc21 (stereo partly specified)
[2]
  Displacement: 100%
[3]
  Displacement: 83%
[5]
  Displacement: 95%
[6]
  Displacement: 51%
[7]
  ED50: > 60 mg/kg

## CC(C)(CO)NC(=O)[C@H]1OC(n2cnc3c(NCCc4cn(Cc5ccc(Cl)cc5)c5ccccc45)ncnc32)[C@H](O)[C@@H]1O (stereo partly specified)
[2]
  Displacement: 79%
[3]
  Displacement: 5%
[5]
  Displacement: 50%
[6]
  Displacement: 0%
[10]
  ED50: inactive

## O=C(NC1CC1)[C@H]1OC(n2cnc3c(NCCc4cn(Cc5ccc(Br)cc5F)c5ccccc45)ncnc32)[C@H](O)[C@@H]1O (stereo partly specified)
[2]
  Displacement: 96%
[3]
  Displacement: 40%
[5]
  Displacement: 92%
[6]
  Displacement: 23%
[10]
  ED50: inactive

## O=C(NC1CC1)[C@H]1OC(n2cnc3c(NCCc4cn(Cc5ccc(Cl)c(Cl)c5)c5ccccc45)ncnc32)[C@H](O)[C@@H]1O (stereo partly specified)
[1]
  Ki: 0.14 µM
[2]
  Displacement: 100%
[3]
  Displacement: 52%
[4]
  Ki: 1.4 µM
[5]
  Displacement: 81%
[6]
  Displacement: 24%
[7]
  ED50: > 30 mg/kg

## O=C(NC1CC1)[C@H]1O[C@@H](n2cnc3c(NCCc4c[nH]c5ccccc45)ncnc32)[C@H](O)[C@@H]1O
[8]
  Ki: 0.0079 µM
[2]
  Displacement: 100%
[3]
  Displacement: 91%
[4]
  Ki: 0.56 µM
[5]
  Displacement: 68%
[6]
  Displacement: 29%
[9]
  ED50: 34.9 mg/kg

## Cc1ccc(Cn2cc(CCNc3ncnc4c3ncn4C3O[C@H](C(=O)NC4CC4)[C@@H](O)[C@H]3O)c3ccccc32)cc1 (stereo partly specified)
[1]
  Ki: 0.13 µM
[2]
  Displacement: 97%
[3]
  Displacement: 37%
[4]
  Ki: 0.34 µM
[5]
  Displacement: 89%
[6]
  Displacement: 21%
[7]
  ED50: < 3 mg/kg

## C#CCn1cc(CCNc2ncnc3c2ncn3C2O[C@H](C(=O)NC3CC3)[C@@H](O)[C@H]2O)c2ccccc21 (stereo partly specified)
[2]
  Displacement: 95%
[3]
  Displacement: 64%
[5]
  Displacement: 83%
[6]
  Displacement: 25%
[7]
  ED50: < 10 mg/kg

## CSc1ccc2c(c1)c(CCNc1ncnc3c1ncn3C1O[C@H](C(=O)NC3CC3)[C@@H](O)[C@H]1O)cn2Cc1cc(C)ccc1C (stereo partly specified)
[2]
  Displacement: 82%
[3]
  Displacement: 13%
[5]
  Displacement: 76%
[6]
  Displacement: 8%
[7]
  ED50: > 10 mg/kg

## CCNC(=O)[C@H]1OC(n2cnc3c(NCCc4cn(Cc5cc(C)ccc5C)c5ccccc45)ncnc32)[C@H](O)[C@@H]1O (stereo partly specified)
[1]
  Ki: 0.16 µM
[2]
  Displacement: 92%
[3]
  Displacement: 38%
[4]
  Ki: 0.66 µM
[5]
  Displacement: 86%
[6]
  Displacement: 12%
[7]
  ED50: < 2 mg/kg

## O=C(NC1CC1)[C@H]1O[C@@H](n2cnc3c(NCCc4cn(C5CCCC5)c5ccccc45)ncnc32)[C@H](O)[C@@H]1O
[1]
  Ki: 0.11 µM
[2]
  Displacement: 96%
[3]
  Displacement: 21%
[4]
  Ki: 0.35 µM
[5]
  Displacement: 90%
[6]
  Displacement: 28%
[9]
  ED50: 1.5 mg/kg

## O=C(NC1CC1)[C@H]1O[C@@H](n2cnc3c(NCCc4cn(Cc5cccc([N+](=O)[O-])c5)c5ccccc45)ncnc32)[C@H](O)[C@@H]1O
[1]
  Ki: 0.029 µM
[2]
  Displacement: 100%
[3]
  Displacement: 63%
[4]
  Ki: 0.182 µM
[5]
  Displacement: 99%
[6]
  Displacement: 46%
[11]
  ED50: < 10 mg/kg

## Cc1c(CCNc2ncnc3c2ncn3[C@@H]2O[C@H](C(=O)NC3CC3)[C@@H](O)[C@H]2O)c2ccccc2n1C1CCCC1
[1]
  Ki: 0.895 µM
[2]
  Displacement: 77%
[3]
  Displacement: 15%
[4]
  Ki: 2.18 µM
[5]
  Displacement: 92%
[6]
  Displacement: 6%
[9]
  ED50: 0.5 mg/kg

## O=C(NC1CC1)[C@H]1OC(n2cnc3c(NCCc4cn(Cc5ccc(Cl)cc5)c5ccc(Cl)cc45)ncnc32)[C@H](O)[C@@H]1O (stereo partly specified)
[2]
  Displacement: 100%
[3]
  Displacement: 49%
[5]
  Displacement: 79%
[6]
  Displacement: 23%
[10]
  ED50: inactive
